This assay concerns Mycobacterium tuberculosis variant bovis. Description: Antimicrobial activity against Mycobacterium bovis AN5 expressing luciferase reporter gene assessed as growth inhibition after 6 days by luminometry. The class given is functional. As to conditions: AN5, 144 h. A digest of the protocol:
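Other mycobacteria (M. avium ssp. avium ATCC 15769, ssp. paratuberculosis ATCC 19698, M. bovis AN5) were grown in 7H9 with 10% OADC and 0.2% glycerol; M. bovis had 0.05% Tween 80 in place of glycerol, and paratuberculosis had mycobactin J (2 mg/ml); all were grown at 39 °C. Serial dilutions were tested by the luciferase luminometry assay and the 50% growth-reduction concentration was read.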
On the technique in general: A reporter such as luciferase makes a cellular process visible.
For orientation: GI50 means the concentration giving 50% growth inhibition. With `O=C1c2ccccc2C(=O)c2c(O)cc(-c3ccccc3)cc21`, the GI50 came out at 0.8 µM.
For `COc1ccc(-c2cc(O)c3c(c2)C(=O)c2ccccc2C3=O)cc1` the value was 0.38 µM; for `CN(C)/C=C/c1nc(-c2ccccc2)cc2c1C(=O)c1ccccc1C2=O`, 0.64 µM; for `COc1ccc(-c2cc3c(c(/C=C/N(C)C)n2)C(=O)c2ccccc2C3=O)cc1`, 0.47 µM.
For `CN(C)/C=C/c1nc(-c2ccc(F)cc2)cc2c1C(=O)c1ccccc1C2=O` the value was 0.48 µM.
To `CN(C)/C=C/c1nc(-c2ccc(Cl)cc2)cc2c1C(=O)c1ccccc1C2=O` belongs 0.49 µM.
For `Cc1ccc(-c2cc3c(c(/C=C/N(C)C)n2)C(=O)c2ccccc2C3=O)cc1`, the GI50 worked out at 0.58 µM.
To `O=C1c2ccccc2-c2nccc3nc(-c4ccccc4)cc1c23` belongs 0.67 µM; to `COc1ccc(-c2cc3c4c(nccc4n2)-c2ccccc2C3=O)cc1`, 0.52 µM; to `O=C1c2ccccc2-c2nccc3nc(-c4ccc(F)cc4)cc1c23`, 0.67 µM.

The values are drawn from ChEMBL document CHEMBL2434878, “Synthesis and antimycobacterial activity of analogues of the bioactive natural products sampangine and cleistopholine” (Eur J Med Chem, 2013).
